≈ marks a conversion by molar mass, not a printed value.
Key:
[1] = Clearance in mouse liver microsomes at 1 uM incubated for 10 mins by LC-MS/MS method; assay type: ADME, Microsome
Method in brief: (§1)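 Liver microsomes (human or mouse, 0.5 mg/mL) in 100 mM potassium phosphate pH 7.4 with 1 μM compound, prewarmed 10 min at 37 °C, started with NADPH (10 mM); stopped at 0, 3, 6, 9, 15, 30 min with ice-cold methanol containing tolbutamide internal standard; LC-MS/MS. Hepatic clearance (mL/min/kg) calculated from intrinsic clearance.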

Cytochrome P450 2D6 = Cytochrome P450 2D6 (Homo sapiens, UniProt P10635); assay: Inhibition of CYP2D6 in human liver microsomes in presence of NADPH by LC-MS/MS method; assay type: ADME, Microsome
[2] = Tmax in BALB/C mouse at 10 mg/kg, po or 2 mg/kg, iv by LC-MS/MS method; assay type: ADME, organism-based; conditions: BALB/C, in vivo
Method in brief: (§2)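 Single-dose PK: iv bolus 2 mg/kg in 5% DMSO/40% PEG400/55% saline and/or oral gavage 10 mg/kg as 0.445% microcrystalline cellulose microsuspension; BALB/C nude mice (15−20 g, N = 16 per arm) or male Sprague−Dawley rats (250 ± 20 g, N = 3). Blood at eight (po) or nine (iv) time points into sodium heparin, plasma by LC-MS/MS, noncompartmental analysis.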

[3] = Cmax in BALB/C mouse at 10 mg/kg, po or 2 mg/kg, iv by LC-MS/MS method; assay type: ADME, organism-based; conditions: BALB/C, in vivo
Method in brief: (§3)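 Female-unspecified BALB/C nude mice (15−20 g, N = 16 per arm); iv bolus 2 mg/kg in 5% DMSO/40% PEG400/55% saline and/or oral gavage 10 mg/kg as 0.445% microcrystalline cellulose microsuspension. Blood sampled at nine (iv) or eight (po) time points into sodium heparin tubes; plasma by LC-MS/MS; noncompartmental analysis.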

Cytochrome P450 2C9 = Cytochrome P450 2C9 (Homo sapiens, UniProt P11712); assay: Inhibition of CYP2C9 in human liver microsomes in presence of NADPH by LC-MS/MS method; assay type: ADME, Microsome
Cytochrome P450 3A4 = Cytochrome P450 3A4 (Homo sapiens, UniProt P08684); assay: Inhibition of CYP3A4 in human liver microsomes in presence of NADPH by LC-MS/MS method; assay type: ADME, Microsome
[4] = Oral bioavailability in BALB/C mouse at 10 mg/kg by LC-MS/MS method; assay type: ADME, organism-based; conditions: BALB/C, in vivo
Method in brief: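 Bioavailability from single-dose iv (2 mg/kg, 5% DMSO/40% PEG400/55% saline) and oral gavage (10 mg/kg, 0.445% microcrystalline cellulose microsuspension) studies in BALB/C nude mice (N = 16 per arm); plasma at eight (po) or nine (iv) time points, LC-MS/MS, noncompartmental analysis.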

[5] = AUC in BALB/C mouse at 10 mg/kg, po or 2 mg/kg, iv by LC-MS/MS method; assay type: ADME, organism-based, Plasma; conditions: BALB/C, plasma; method in brief: as §3
[6] = Half life in BALB/C mouse at 10 mg/kg, po or 2 mg/kg, iv by LC-MS/MS method; assay type: ADME, organism-based; conditions: BALB/C, in vivo; method in brief: as §3
[7] = Clearance in human liver microsomes at 1 uM incubated for 10 mins by LC-MS/MS method; assay type: ADME, Microsome; method in brief: as §1
Cytochrome P450 2C19 = Cytochrome P450 2C19 (Homo sapiens, UniProt P33261); assay: Inhibition of CYP2C19 in human liver microsomes in presence of NADPH by LC-MS/MS method; assay type: ADME, Microsome
[8] = Clearance in BALB/C mouse at 10 mg/kg, po or 2 mg/kg, iv by LC-MS/MS method; assay type: ADME, organism-based; conditions: in vivo; method in brief: as §3
Cytochrome P450 1A2 = molecular target: T1, Cytochrome P450 1A2 (Homo sapiens, UniProt P05177); assay: Inhibition of CYP1A2 in human liver microsomes in presence of NADPH by LC-MS/MS method; assay type: ADME, Microsome
T1 sequence (P05177 whole entry): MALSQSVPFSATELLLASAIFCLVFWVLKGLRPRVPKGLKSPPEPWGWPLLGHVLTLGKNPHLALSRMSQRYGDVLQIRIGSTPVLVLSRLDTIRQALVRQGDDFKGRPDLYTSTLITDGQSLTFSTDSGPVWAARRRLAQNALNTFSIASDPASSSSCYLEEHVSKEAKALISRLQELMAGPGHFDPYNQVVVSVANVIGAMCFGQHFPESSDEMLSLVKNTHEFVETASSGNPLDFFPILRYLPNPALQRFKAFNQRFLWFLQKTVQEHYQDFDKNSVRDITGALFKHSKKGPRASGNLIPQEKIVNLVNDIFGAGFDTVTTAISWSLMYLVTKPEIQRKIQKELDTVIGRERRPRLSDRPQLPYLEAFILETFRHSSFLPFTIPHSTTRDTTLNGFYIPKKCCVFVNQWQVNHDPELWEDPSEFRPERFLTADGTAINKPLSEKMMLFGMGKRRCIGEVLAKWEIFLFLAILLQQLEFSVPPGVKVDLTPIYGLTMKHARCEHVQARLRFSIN

[9] = Volume of distribution at steady state in BALB/C mouse at 10 mg/kg, po or 2 mg/kg, iv by LC-MS/MS method; assay type: ADME, organism-based; set-up: unit not given here; conditions: in vivo, read-out: Vdss; method in brief: as §2
[10] = molecular target: Histone deacetylase (Homo sapiens) (UniProt Q13547+O15379+Q9UBN7+Q92769+Q9UQL6+Q8WUI4+Q9BY41+Q96DB2+P56524+Q9UKV0+Q969S8); assay: Inhibition of Class 1 histone deacetylase in human HeLa cells assessed as induction in p21 protein expression at 3 uM incubated for 16 hrs by luciferase reporter gene assay relative to HDAC inhibitor entinostat; assay type: cell-based; set-up: scale not given: the % may be the effect or the level left
[11] = molecular target: Voltage-gated inwardly rectifying potassium channel KCNH2 (Homo sapiens, UniProt Q12809); assay: Inhibition of human ERG expressed in CHO cells by patch clamp method; assay type: cell-based
SGC-7901 = assay type: functional, Homo sapiens
SK-HEP1 = assay type: functional, Homo sapiens
BGC-823 = assay type: functional, Homo sapiens
Bel-7402 = assay type: functional, Homo sapiens
HGC-27 = assay type: functional, Homo sapiens
MGC-803 = assay type: functional, Homo sapiens
SMMC-7721 = assay type: functional, Homo sapiens
[12] = Solubility in 50 mM phosphate buffer at pH 6.5 by HPLC method; assay type: physicochemical
Method in brief: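 10 mM DMSO stock dried, residue redissolved in 50 mM phosphate buffer pH 6.5, stirred 1 h and shaken 2 h, left overnight, filtered and analysed by HPLC against calibration standards of 50−500 μM diluted from the DMSO stock.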

[13] = Volume of distribution at steady state in BALB/C mouse at 5 mg/kg, po or 1 mg/kg, iv by LC-MS/MS method; assay type: ADME, organism-based; conditions: in vivo, read-out: Vdss
Method in brief: (§4)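 Nude-mouse PK at reduced doses, 1 mg/kg iv bolus (5% DMSO, 40% PEG400, 55% saline) and 5 mg/kg oral gavage (microcrystalline cellulose microsuspension); plasma from serial heparinized blood samples (eight po, nine iv time points) quantified by LC-MS/MS, parameters by noncompartmental methods.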

[14] = Tmax in BALB/C mouse at 5 mg/kg, po or 1 mg/kg, iv by LC-MS/MS method; assay type: ADME, organism-based; conditions: in vivo; method in brief: as §4
[15] = AUC in BALB/C mouse at 5 mg/kg, po or 1 mg/kg, iv by LC-MS/MS method; assay type: ADME, organism-based; conditions: plasma
Method in brief: (§5)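 BALB/C nude mice (15−20 g) given 5 mg/kg po and 1 mg/kg iv; blood collected at eight (po) or nine (iv) time points into sodium heparin tubes, plasma stored at −20 °C, measured by LC-MS/MS and analysed noncompartmentally.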

[16] = Oral bioavailability in BALB/C mouse at 5 mg/kg by LC-MS/MS method; assay type: ADME, organism-based; conditions: in vivo; method in brief: as §5
[17] = Cmax in BALB/C mouse at 5 mg/kg, po or 1 mg/kg, iv by LC-MS/MS method; assay type: ADME, organism-based; conditions: in vivo; method in brief: as §5
[18] = Clearance in BALB/C mouse at 5 mg/kg, po or 1 mg/kg, iv by LC-MS/MS method; assay type: ADME, organism-based; conditions: in vivo; method in brief: as §5
[19] = Half life in BALB/C mouse at 5 mg/kg, po or 1 mg/kg, iv by LC-MS/MS method; assay type: ADME, organism-based; conditions: in vivo; method in brief: as §5

Sequence of Cytochrome P450 3A4 (P08684 whole entry): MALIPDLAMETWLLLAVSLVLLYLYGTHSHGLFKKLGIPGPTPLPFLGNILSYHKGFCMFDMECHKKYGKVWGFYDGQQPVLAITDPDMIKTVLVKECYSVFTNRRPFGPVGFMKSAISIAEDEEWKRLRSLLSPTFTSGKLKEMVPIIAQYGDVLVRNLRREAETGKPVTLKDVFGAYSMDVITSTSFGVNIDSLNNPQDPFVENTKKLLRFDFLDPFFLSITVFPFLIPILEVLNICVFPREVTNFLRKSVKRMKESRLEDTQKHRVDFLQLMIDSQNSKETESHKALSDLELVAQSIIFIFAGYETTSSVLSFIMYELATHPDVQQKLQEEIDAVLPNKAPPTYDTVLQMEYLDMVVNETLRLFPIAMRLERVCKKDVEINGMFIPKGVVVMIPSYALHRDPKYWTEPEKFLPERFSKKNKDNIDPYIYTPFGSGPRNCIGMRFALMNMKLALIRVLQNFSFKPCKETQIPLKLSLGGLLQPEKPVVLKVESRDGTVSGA
Sequence of Cytochrome P450 2D6 (P10635 whole entry): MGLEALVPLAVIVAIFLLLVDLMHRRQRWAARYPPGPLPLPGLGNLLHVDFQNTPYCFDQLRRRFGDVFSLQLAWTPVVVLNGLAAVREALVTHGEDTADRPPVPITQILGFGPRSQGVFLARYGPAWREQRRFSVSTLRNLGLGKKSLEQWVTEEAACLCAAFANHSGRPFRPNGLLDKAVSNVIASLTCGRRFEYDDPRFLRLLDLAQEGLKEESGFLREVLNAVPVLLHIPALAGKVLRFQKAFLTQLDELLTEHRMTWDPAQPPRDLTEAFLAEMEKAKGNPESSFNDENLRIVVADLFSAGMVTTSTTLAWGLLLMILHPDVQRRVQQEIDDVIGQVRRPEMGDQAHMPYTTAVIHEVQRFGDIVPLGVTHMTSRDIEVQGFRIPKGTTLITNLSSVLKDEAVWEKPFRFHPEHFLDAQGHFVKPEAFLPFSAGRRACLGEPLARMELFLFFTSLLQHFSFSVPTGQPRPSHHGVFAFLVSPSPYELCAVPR
Sequence of Cytochrome P450 2C9 (P11712 whole entry): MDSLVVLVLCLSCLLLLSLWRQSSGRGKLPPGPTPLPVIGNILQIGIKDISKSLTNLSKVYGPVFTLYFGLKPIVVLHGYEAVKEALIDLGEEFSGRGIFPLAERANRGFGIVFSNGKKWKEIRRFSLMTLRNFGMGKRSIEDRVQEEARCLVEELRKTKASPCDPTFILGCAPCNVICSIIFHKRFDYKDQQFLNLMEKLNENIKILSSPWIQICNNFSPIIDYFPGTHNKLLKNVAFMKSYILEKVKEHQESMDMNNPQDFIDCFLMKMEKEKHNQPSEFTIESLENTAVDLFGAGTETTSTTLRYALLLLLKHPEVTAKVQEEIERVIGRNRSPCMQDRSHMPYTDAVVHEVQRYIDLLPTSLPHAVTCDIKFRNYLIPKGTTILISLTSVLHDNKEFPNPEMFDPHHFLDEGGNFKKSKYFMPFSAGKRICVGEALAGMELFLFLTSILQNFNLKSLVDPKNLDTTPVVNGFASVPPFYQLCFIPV
Sequence of Cytochrome P450 2C19 (P33261 whole entry): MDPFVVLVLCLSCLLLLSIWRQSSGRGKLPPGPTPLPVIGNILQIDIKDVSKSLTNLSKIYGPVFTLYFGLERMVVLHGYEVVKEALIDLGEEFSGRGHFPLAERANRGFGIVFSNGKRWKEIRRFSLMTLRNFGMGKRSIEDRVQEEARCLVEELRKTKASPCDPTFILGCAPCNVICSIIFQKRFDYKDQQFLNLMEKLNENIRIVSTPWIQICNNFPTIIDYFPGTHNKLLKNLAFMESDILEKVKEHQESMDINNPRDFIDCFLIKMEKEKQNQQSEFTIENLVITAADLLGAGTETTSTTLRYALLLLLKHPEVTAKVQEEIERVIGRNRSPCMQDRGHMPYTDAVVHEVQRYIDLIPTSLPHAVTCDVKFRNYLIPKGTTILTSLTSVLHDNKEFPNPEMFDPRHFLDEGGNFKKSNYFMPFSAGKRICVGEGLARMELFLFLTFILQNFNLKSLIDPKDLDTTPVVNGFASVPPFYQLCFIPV
Sequence of Voltage-gated inwardly rectifying potassium channel KCNH2 (Q12809 whole entry): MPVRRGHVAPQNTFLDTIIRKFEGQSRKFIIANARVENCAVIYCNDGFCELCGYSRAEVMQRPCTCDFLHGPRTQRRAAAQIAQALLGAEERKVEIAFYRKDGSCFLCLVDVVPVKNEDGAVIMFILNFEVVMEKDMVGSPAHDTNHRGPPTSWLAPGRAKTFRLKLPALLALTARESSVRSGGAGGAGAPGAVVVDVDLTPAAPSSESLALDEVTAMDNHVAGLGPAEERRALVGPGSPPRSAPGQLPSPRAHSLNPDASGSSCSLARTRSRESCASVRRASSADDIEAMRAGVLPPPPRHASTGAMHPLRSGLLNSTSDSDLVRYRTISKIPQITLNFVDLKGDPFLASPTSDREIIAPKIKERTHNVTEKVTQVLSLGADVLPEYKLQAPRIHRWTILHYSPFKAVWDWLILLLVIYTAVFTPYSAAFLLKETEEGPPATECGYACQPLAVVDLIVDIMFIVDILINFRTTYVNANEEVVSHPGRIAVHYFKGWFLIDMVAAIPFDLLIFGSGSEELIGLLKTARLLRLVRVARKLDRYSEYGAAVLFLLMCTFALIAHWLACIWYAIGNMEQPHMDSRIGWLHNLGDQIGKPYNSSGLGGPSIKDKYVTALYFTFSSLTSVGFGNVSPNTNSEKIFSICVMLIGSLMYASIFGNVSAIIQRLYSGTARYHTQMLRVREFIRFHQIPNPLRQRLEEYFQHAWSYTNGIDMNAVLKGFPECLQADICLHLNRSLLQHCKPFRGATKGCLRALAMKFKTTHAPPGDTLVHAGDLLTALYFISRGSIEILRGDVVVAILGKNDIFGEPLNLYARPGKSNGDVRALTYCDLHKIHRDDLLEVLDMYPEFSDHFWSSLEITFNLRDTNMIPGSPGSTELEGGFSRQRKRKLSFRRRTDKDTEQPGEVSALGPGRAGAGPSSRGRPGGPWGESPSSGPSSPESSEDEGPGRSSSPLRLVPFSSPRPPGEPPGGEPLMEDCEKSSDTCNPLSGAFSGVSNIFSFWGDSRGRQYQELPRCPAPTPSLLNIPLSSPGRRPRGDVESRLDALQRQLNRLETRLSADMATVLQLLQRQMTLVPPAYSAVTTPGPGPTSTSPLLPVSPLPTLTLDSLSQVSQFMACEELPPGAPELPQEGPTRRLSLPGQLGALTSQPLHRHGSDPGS

| SMILES | CLhep predicted at 1 µM [1] [L/h/kg] | Tmax [2] [h] | Cmax [3] [µg/mL] | bioavailability [4] [%] | AUC [5] [µg·h/mL] | half-life [6] [h] | CLhep predicted at 1 µM [7] [L/h/kg] | clearance [8] [L/h/kg] | Vd [9] | Activity [10] [%] | further results |
| --- | --- | --- | --- | --- | --- | --- | --- | --- | --- | --- | --- |
| CC(C)(O)CN1C[C@H](C(=O)Nc2ccc(Cl)cc2)[C@@H](c2ccc(/C=C/C(=O)Nc3ccccc3N)cc2)C1 (racemic) | 2.04 | 1 | 1.1 | 100 | 5.65 | 6.5 | 0.84 | 1.98 | 3.7 | 230 | IC50 (Cytochrome P450 2D6): 0.7 µM; IC50 (Cytochrome P450 2C9): 4 µM; IC50 (Cytochrome P450 3A4): 3 µM; IC50 (Cytochrome P450 2C19): 7 µM; IC50 (Cytochrome P450 1A2): 7 µM |
| Nc1ccccc1NC(=O)c1ccc(CNC(=O)OCc2cccnc2)cc1 [ENTINOSTAT] |  |  |  |  |  |  |  |  |  |  | GI90 (SGC-7901): 2.5 µM; GI90 (SK-HEP1): 13 µM; GI90 (BGC-823): 7.1 µM; GI90 (Bel-7402): 8 µM; GI90 (HGC-27): >30 µM; GI90 (MGC-803): 8.9 µM; GI90 (SMMC-7721): 11 µM |
| Nc1ccccc1NC(=O)/C=C/c1ccc(C(NCCO)C(=O)Nc2ccc(C(F)(F)F)cc2)cc1 (racemic) | 1.98 |  |  | 71 |  |  |  | 2.94 |  | 117 | solubility [12]: 5 µg/mL (≈ 10 µM) |

Second part, led by results:

| CLhep predicted at 1 µM [1] [L/h/kg] | Tmax [2] [h] | Cmax [3] [µg/mL] | bioavailability [4] [%] | AUC [5] [µg·h/mL] | half-life [6] [h] | CLhep predicted at 1 µM [7] [L/h/kg] | clearance [8] [L/h/kg] | Vd [9] | Activity [10] [%] | SMILES | further results |
| --- | --- | --- | --- | --- | --- | --- | --- | --- | --- | --- | --- |
| 1.44 | 0.25 | 0.957 | 58 | 7.1 | 15 | 0.66 | 1.2 | 4.1 | 100 | Nc1ccccc1NC(=O)/C=C/c1ccc([C@H]2CN(CCO)C[C@@H]2C(=O)Nc2ccc(Cl)cc2)cc1 (racemic) | IC50 (Cytochrome P450 2D6): 2 µM; IC50 (Cytochrome P450 2C9): 3 µM; IC50 (Cytochrome P450 3A4): 2 µM; IC50 (Cytochrome P450 2C19): 10 µM; IC50 (Cytochrome P450 1A2): 26 µM; IC50 [11]: 15 µM |
| 2.28 | 2 | 0.331 | 100 | 2.08 | 5.4 |  | 5.16 | 32 | 230 | CC(C)N1C[C@H](C(=O)Nc2ccc(Cl)cc2)[C@@H](c2ccc(/C=C/C(=O)Nc3ccccc3N)cc2)C1 (racemic) |  |
| 2.76 | 1 | 0.262 | 29 | 0.911 | 4 |  | 3.18 | 7.2 | 180 | CN1C[C@H](C(=O)Nc2ccc(F)c(F)c2)[C@@H](c2ccc(/C=C/C(=O)Nc3ccccc3N)cc2)C1 (racemic) |  |
| 2.04 |  |  |  |  |  | 0.3 |  |  | 250 | CN1C[C@H](C(=O)Nc2ccc(F)cc2)[C@@H](c2ccc(/C=C/C(=O)Nc3ccccc3N)cc2)C1 (racemic) | Vd [13]: 16 L; Tmax [14]: 2 h; AUC [15]: 0.624 µg·h/mL; bioavailability [16]: 95%; Cmax [17]: 0.17 µg/mL; clearance [18]: 7.62 L/h/kg; half-life [19]: 5 h |

From ChEMBL document CHEMBL2177000, “Pharmacokinetic optimization of class-selective histone deacetylase inhibitors and identification of associated candidate predictive biomarkers of hepatocellular carcinoma tumor response” (J Med Chem, 2012)
